This is a sample that favours compounds with a hit; in the whole collection about 1.5% have one here.
H9c2 protect – protects H9c2 cardiomyocytes from peroxide injury; H2O2 injury protection, ATPLite, 2 h; protection from H2O2 cell death, % at 20 µM; 360,000 tested, 0.63% active; AID 588492;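 active = compounds giving at least 50% protection of heart cells from peroxide-induced death in the single-dose screen, raw or plate-pattern-corrected value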
PKA-R1A act – activators of PKA-R1A complex; P00514+P68181; PKA-R1A dissociation, Cy5-IP20 fluorescence polarization; scaled: DMSO 0%, 113 µM cGMP 100%; activation, % at 11.4 µM; 340,000 tested, 0.083% active; AID 504707;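 active = percent activation above the mean of all tested compounds plus 3 SD, cut at about 19% in these data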;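 note: higher means more PKAc released from R1A so a rise in polarization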
Rin1 Abl inh – blocks binding of human Rin1 to Abl. P00519+Q13671. TR-FRET Rin1/Abl binding, biochemical. inhibition, % at 7.35 µM. 360,000 tested, 0.4% active; in the data active = inhibition above about 5%, passing the limit was not always enough
Tb MetRS inh – blocks T. brucei methionyl-tRNA synthetase activity. purified T. brucei MetRS, ATP depletion, Kinase-Glo luminescence. inhibition, % at 11.9 µM. 360,000 tested, 0.4% active. AID 624268;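 active = inhibition above a per-plate cutoff of the control wells' mean inhibition plus 3 SD, cut at about 5.5% in these data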
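Measured by: Kinase-Glo luciferase luminescence reporting remaining unconsumed ATP. Material: purified T. brucei MetRS enzyme. Doses: 11.9 µM compound single dose, 0.9% DMSO. Medium: HEPES buffer containing pyrophosphatase, BSA, spermine, DTT. Times: 15 min preincubation, 2 h reaction, all 25 °C. Reagent: methionine, ATP and bulk E. coli tRNA.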
PKA-R2B activ – activators of human PKA-R2B complex | PKA-R2B holoenzyme dissociation, Cy5-IP20 fluorescence polarization; R2B truncated from residue 108, S112A mutant; 0% DMSO only, 100% 113 µM cGMP | activation, % at 11.4 µM | 340,000 tested, 0.079% active | AID 504700;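 active = activation above a cutoff set at the mean over all compounds plus 3 SD, cut at about 18% in these data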;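 note: higher means more holoenzyme dissociation and a rise in polarization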
Large screens that a line does not name were inactive.

Cc1ccc(CNC(=O)C2CCC(=O)N(Cc3ccccc3F)C2)s1 (stereo unspecified)	none
CCCCNC(=O)C1CC(=O)N(CCc2ccc(C)cc2)C1 (stereo unspecified)	none
Cc1cc(C)cc(NC(=O)CN2C(=O)NC(C)(c3ccccc3)C2=O)c1 (stereo unspecified)	none
O=C(CN(Cc1ccco1)C(=O)c1ccccc1)Nc1ccc(Cl)c(Cl)c1	Tb MetRS inh 5.8
N#Cc1c2ccc(OCC(=O)NCc3ccco3)cc2n2ccccc12	none
O=[N+]([O-])c1cc(Cc2ccccc2)cc(C=Nc2ccc(N3CCOCC3)cc2)c1O	H9c2 protect 86
Oc1ccc(/C=N/Nc2nccnc2Cl)c(O)c1	H9c2 protect 52
CC1CCN(C(=O)c2[nH]cnc2C(=O)N[C@@H](C)c2ccccc2)CC1	none
CC(OC(=O)Cc1n[nH]c(=O)c2ccccc12)C(=O)Nc1cc(Cl)cc(Cl)c1 (stereo unspecified)	H9c2 protect 56
C=C(C)Cn1c(SCC)nc2ccccc2c1=O	none
CCCOc1ncnc2c1[nH]c1ccccc12	none
O=C(CCn1cnc(-c2ccccc2)c1-c1ccccc1)N/N=C/c1ccccc1O	H9c2 protect 57
C[C@@H]1CCCCO[C@@H](CN(C)S(=O)(=O)c2ccc(F)cc2)[C@@H](C)CN([C@H](C)CO)C(=O)c2cc(NC(=O)c3ccccc3)ccc2O1	none
Cc1ccccc1C#N	none
CCOC(=O)c1[nH]c2cc(OC)c(OC)cc2c1NC(=O)C(C)N1CCN(Cc2ccccc2)CC1 (stereo unspecified)	H9c2 protect 55.5
CN(/N=C/c1ccc(O)cc1O)c1nc(-c2ccccc2)cc(-c2ccccc2)n1	none
O=C(O)COc1ccc2c3c(c(=O)oc2c1)CCCC3	none
COc1ccc(S(=O)(=O)Nc2cccc3c2O[C@H](CN(C)Cc2ccc(-c4ccccc4)cc2)[C@@H](C)CN([C@H](C)CO)C3=O)cc1	none
C=CCN=C1S/C(=C\N(C)C)C(=O)N1S(=O)(=O)c1ccc(C)cc1	none
O=C(CSc1nc2ccccc2c(=O)[nH]1)c1ccc(O)cc1O	H9c2 protect 67
Cc1cccc(N2CCN(C(=O)CCc3nc4ccccc4c(=O)[nH]3)CC2)c1C	H9c2 protect 50
NC(=O)c1ccc(NC(=O)COC(=O)c2c3c(nc4ccccc24)/C(=C\c2cccs2)CCC3)cc1	H9c2 protect 54
CNC(=O)CSc1nc2nn(-c3ccccc3)c(=O)c-2c2n1CCCCC2	none
CCOc1ccccc1-n1c(SCC(=O)N2CCCc3ccccc32)nnc1-c1cccnc1	none
CC(C)=CCN1CCN(Cc2cnc(-c3ccccc3)s2)CC1CCO (stereo unspecified)	none
COC(=O)/C(=C(O)\C=C\c1ccccc1[N+](=O)[O-])c1nc2ccccc2[nH]1	H9c2 protect 68
CC(C)Cn1c(N)c(C(=O)COC(=O)CCc2nc3ccccc3c(=O)[nH]2)c(=O)n(C)c1=O	H9c2 protect 54
COc1ccc(N(Cc2cc3cc(OC)ccc3[nH]c2=O)C(=O)c2cccnc2)cc1	H9c2 protect 108.6
Nc1c(C(=O)NCC2CCCO2)sc2nc3c(c(-c4ccco4)c12)CC/C3=C\c1ccco1 (stereo unspecified)	Rin1 Abl inh 5.6
COc1ccc(/C=N/N2C(=O)C3C4C=CC(CC4)C3C2=O)c(OC)c1 (stereo unspecified)	none
O=C(Nc1ccccc1)c1cccc2c(-c3cccnc3)coc12	H9c2 protect 63 (no result: PKA-R1A act, PKA-R2B activ)
CCc1ccc(NC(=O)CC2C(=O)N(c3ccc(C)cc3)C(=O)N2CCc2ccncc2)cc1 (stereo unspecified)	none
O=C1c2ccccc2C(=O)C12OC2c1ccc(Cl)cc1Cl (stereo unspecified)	Rin1 Abl inh 7.2
CC(C)(C)c1nnc(N/N=C/c2ccccc2O)n(N)c1=O	H9c2 protect 52
CN(C(=O)CSc1nc2c(c(=O)[nH]1)CCCC2)C1CCCCC1	H9c2 protect 63
CCN(C(=O)COC(=O)c1cccc(-n2cnnn2)c1)C1CCCCC1	none
Cc1c(OCC(=O)NCCN2CCOCC2)ccc2c1oc(=O)c1ccccc12	H9c2 protect 61
O=C(N/N=C/c1sc(N2CCOCC2)nc1-c1ccccc1)c1cccc(S(=O)(=O)N2CCOCC2)c1	H9c2 protect 54
COc1cc(NC(=O)c2c(OC)cccc2OC)ccc1NC(=O)c1cc2ccccc2o1	H9c2 protect 54
Cc1cc(N2C(=O)C(O)=C(C(=O)c3cccs3)C2c2ccc(F)cc2)no1 (stereo unspecified)	none
CCOc1ccc2[nH]c(=O)c(CN(CCO)C(c3nnnn3C3CCCCC3)C(C)C)cc2c1 (stereo unspecified)	H9c2 protect 102.7
COc1ccc2[nH]c(=O)c(CN(Cc3nnnn3Cc3ccccc3)CC3CCCO3)cc2c1 (stereo unspecified)	H9c2 protect 67
c1ccc2c(c1)CCN(c1nc3ccccc3n3cnnc13)C2	H9c2 protect 58
COc1cc(NC(=O)c2ccc(F)cc2)ccc1NC(=O)c1cc2ccccc2o1	none
COc1ccc(NC(=S)N(Cc2cccnc2)Cc2cc3cc(OC)c(OC)cc3[nH]c2=O)cc1	H9c2 protect 65.9
N#Cc1ccccc1OCC(=O)Nc1nc(-c2ccccn2)cs1	H9c2 protect 63
COCCNC(=O)NC1(C(F)(F)F)Oc2ccc(Cl)cc2O1 (stereo unspecified)	none
CC(OC(=O)Cc1ccsc1)C(=O)Nc1ccc(Cl)cn1 (stereo unspecified)	none
Cc1cc(C)cc(OCC(=O)NNC(=O)c2ccccn2)c1	H9c2 protect 78
O=c1c(O)c(-c2ccccc2)oc2cc(O)ccc12	H9c2 protect 79 (no result: PKA-R1A act, PKA-R2B activ)
Nc1nc(Cl)cc(N2CCC(c3cc(-c4ccc(Cl)cc4Cl)n[nH]3)CC2)n1	Tb MetRS inh 21
O=Cc1c(Cl)nc2ccccn2c1=O	none
CC(C)CCNC(=O)c1ccc(-n2cnc3cccnc32)cc1	none
O=c1[nH]c(SCc2nc3c(cnn3-c3ccccc3)c(=O)[nH]2)nc2ccccc12	H9c2 protect 53
[O-]/C(=C(\C(=S)Nc1cccc2ccccc12)[n+]1ccccc1)c1ccc(Cl)s1	none
Cc1cc(C)nc(/N=C2\NC(=O)CC3C(=O)NCCN23)n1 (stereo unspecified)	none
CC(=O)Oc1ccc(-c2cccc(C(=O)N(C)c3ccc(O)cc3)c2)cc1	none
CC(C)S(=O)(=O)N1CCCC(c2cc(C(=O)NCc3ccccc3)no2)C1 (stereo unspecified)	none (no result: PKA-R1A act, PKA-R2B activ)
Cc1ccc(O)c(N=Cc2cc(Cc3ccccc3)cc([N+](=O)[O-])c2O)c1	none
CCOC(=O)c1[nH]c2ccc(F)cc2c1NC(=O)Nc1ccccc1OC	none
Oc1c(Cl)cc(CN2CCCCC2)c2cccnc12	Rin1 Abl inh 12
O=C(Nc1ccc(F)c(Cl)c1)N1CCCCCC1	none
CCOC(=O)c1ccc(-c2ccc3ncnc(NCc4csc(C)n4)c3c2)o1	H9c2 protect 68 (no result: PKA-R1A act, PKA-R2B activ)
COc1cc(C(=O)N/N=C/c2sc(N3CCOCC3)nc2-c2ccccc2)cc(OC)c1OC	H9c2 protect 66
COc1ccc(COc2cc(-c3cccc(OC)c3)nc3ccc(NC(=O)c4ccccc4)cc23)cc1	none
COc1ccc(-c2cc(C(=O)N3CCN(c4ccccc4)CC3)c3ccccc3n2)cc1OC	H9c2 protect 54
N#Cc1c2ccc(O)cc2n2ccccc12	H9c2 protect 69

Screening results as filed in PubChem BioAssay.
